Experimental data taken from ChEMBL document CHEMBL4390663, “Cationic biaryl 1,2,3-triazolyl peptidomimetic amphiphiles: synthesis, antibacterial evaluation and preliminary mechanism of action studies” (Eur J Med Chem, 2019).

Key:
[1] = tested on: Enterococcus faecalis; assay: Antibacterial activity against Enterococcus faecalis ATCC 29212 incubated for 24 hrs by CLSI method; assay type: functional; details: ATCC 29212, 24 h
[2] = tested on: Streptococcus pneumoniae; assay: Antibacterial activity against Streptococcus pneumoniae ATCC 49619 incubated for 24 hrs by CLSI method; assay type: functional; details: ATCC 49619, 24 h
How it was run: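 CLSI broth microdilution in MHB with 2.5% lysed horse blood, 5% CO2, 35 °C, 24 h. Compounds from 5 mg/mL DMSO stocks diluted in water plus double-strength broth; final 0.25–128 μg/mL. […] Triplicate; modal MIC read visually as lowest growth-inhibiting concentration.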

[3] = Haemolytic activity in sheep erythrocytes at 50 ug/ml incubated for 2 hrs under shaking condition relative to control; assay type: ADME, cell-based, Ovis aries, Erythrocyte; details: read-out: Activity
How it was run: (§1)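 Compounds in PBS mixed with washed sheep erythrocytes (2% final) at 5 or 50 μg/mL, rocked 2 h at 37 °C, centrifuged; supernatant absorbance at 540 nm. PBS-only value subtracted, then expressed relative to water lysis (100%). Triplicate, means reported.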

[4] = tested on: Escherichia coli; assay: Antibacterial activity against Escherichia coli ATCC 25922 incubated for 18 hrs by CLSI method; assay type: functional; details: ATCC 25922, 18 h
How it was run: (§2)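 Screen run by CO-ADD: mid-log cultures in cation-adjusted MHB, 5 × 10^5 CFU/mL, compounds at up to 32 μg/mL in 1:2 serial dilutions (8 steps), final DMSO ≤0.5%, duplicate. 37 °C for 18 h without shaking; OD600 read against media-only and untreated-bacteria references. MIC = lowest concentration giving ≥80% inhibition; colistin standard.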

[5] = tested on: Klebsiella pneumoniae; assay: Antibacterial activity against Klebsiella pneumoniae 700603 incubated for 18 hrs by CLSI method; assay type: functional; details: Klebsiella pneumoniae, 700603, 18 h; how it was run: as §2
[6] = tested on: Staphylococcus aureus; assay: Antibacterial activity against methicillin-resistant Staphylococcus aureus NCTC 10442 incubated for 24 hrs by CLSI method; assay type: functional; details: NCTC 10442, 24 h
How it was run: (§3)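 Broth microdilution per CLSI aerobic guidance in Mueller Hinton broth, ambient air, 35 °C for 24 h. DMSO stocks were diluted in water, then serially diluted with double-strength broth inoculum added, for final 0.25–128 μg/mL. […] MIC was read visually as the lowest concentration inhibiting growth; the modal value of triplicates was recorded.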

[7] = tested on: Clostridioides difficile; assay: Antibacterial activity against Clostridium difficile ATCC 700057 incubated for 48 hrs by CLSI method; assay type: functional; details: ATCC 700057, 48 h
How it was run: (§4)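 Broth microdilution per CLSI anaerobe method in pre-reduced (2-4 h) Brucella broth with haemin and vitamin K, 35 °C anaerobically for 48 h. Compounds from 5 mg/mL DMSO stocks, twofold dilutions in water mixed with double-strength broth; final 0.25–128 μg/mL. […] Triplicate; modal MIC read visually as lowest concentration inhibiting growth.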

[8] = Haemolytic activity in sheep erythrocytes at 5 ug/ml incubated for 2 hrs under shaking condition relative to control; assay type: ADME, cell-based, Ovis aries, Erythrocyte; details: read-out: Activity; how it was run: as §1
[9] = tested on: Pseudomonas aeruginosa; assay: Antimicrobial activity against Pseudomonas aeruginosa ATCC 27853 incubated for 18 hrs by CLSI method; assay type: functional; details: ATCC 27853, 18 h; how it was run: as §2
[10] = tested on: Staphylococcus aureus; assay: Antimicrobial activity against Staphylococcus aureus ATCC 29213 incubated for 24 hrs by CLSI method; assay type: functional; details: ATCC 29213, 24 h; how it was run: as §3
[11] = Cytotoxicity against human HEK293 cells assessed as reduction in cell growth incubated for 20 hrs by resazurin dye-based fluorometric assay
How it was run: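 HEK293 cells, 5000 per well in DMEM + 10% FBS, exposed to compounds (top 32 μg/mL, 1:2 serial dilution ×8, ≤0.5% DMSO, duplicate) for 20 h at 37 °C, 5% CO2. Resazurin added (2.3 μg/mL final), 3 h further; fluorescence ex 560/em 590 nm. CC50 from sigmoidal dose-response fit against log concentration; tamoxifen standard.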

[12] = tested on: Clostridioides difficile; assay: Antibacterial activity against Clostridium difficile NSW132 RT027 incubated for 48 hrs by CLSI method; assay type: functional; details: NSW132 RT027, 48 h; how it was run: as §4
[13] = tested on: Acinetobacter baumannii; assay: Antimicrobial activity against Acinetobacter baumannii ATCC 19606 incubated for 18 hrs by CLSI method; assay type: functional; details: ATCC 19606 = CIP 70.34 = JCM 6841, 18 h; how it was run: as §2
[14] = tested on: Staphylococcus aureus; assay: Antimicrobial activity against Staphylococcus aureus ATCC 43300 incubated for 18 hrs by CLSI method; assay type: functional; details: ATCC 43300, 18 h

| Compound | MIC [1] [µg/mL] | MIC [2] [µg/mL] | hemolysis at 2 h, 50 ug/ml [3] [%] | MIC [4] [µg/mL] | MIC [5] [µg/mL] | MIC [6] [µg/mL] | MIC [7] [µg/mL] | hemolysis at 2 h, 5 ug/ml [8] [%] | MIC [9] [µg/mL] | MIC [10] [µg/mL] | CC50 at 20 h [11] [µg/mL] | MIC [12] [µg/mL] | MIC [13] [µg/mL] | MIC [14] [µg/mL] |
| --- | --- | --- | --- | --- | --- | --- | --- | --- | --- | --- | --- | --- | --- | --- |
| CC(C)CCOc1ccccc1-c1ccccc1OCc1cn(C[C@@H](CCCNC(=N)N)NC(=O)OCc2ccccc2)nn1.Cl | 8 | 16 | 89.1 | > 32 | > 32 | 4 | 32 | 0.7 | > 32 | 4 | > 32 | 32 | > 32 | 8 |
| CC(C)CCOc1ccc2ccccc2c1-c1c(OCc2cn(C[C@@H](CCCNC(=N)N)NC(=O)Cc3ccccc3)nn2)ccc2ccccc12.Cl | 8 | 8 | 87.4 | > 32 | > 32 | 4 | 64 | 1 | > 32 | 4 | 16.5 | 64 | > 32 | 4 |
| CC(C)CCOc1ccccc1-c1ccccc1OCc1cn(C[C@@H](CCCNC(=N)N)NC(=O)[C@@H](CCCCN)n2cc(CCc3ccccc3)nn2)nn1.Cl.Cl | 8 | 4 | 28.8 | 4 | 16 | 4 | 16 | 1.7 | 8 | 4 | 17.4 | 16 | 16 | 2 |
| CC(C)CCOc1ccccc1-c1ccccc1OCc1cn(C[C@@H](CCCCN)NC(=O)[C@@H](CCCNC(=N)N)NC(=O)Cc2ccccc2)nn1.Cl.Cl | 8 | 8 | 17.5 | 16 | 32 | 8 | 16 | 0.6 | 32 | 8 | 32 | 16 | 32 | 4 |
| CC(C)CCOc1ccc2ccccc2c1-c1c(OCc2cn(C[C@@H](CCCNC(=N)N)NC(=O)OCc3ccccc3)nn2)ccc2ccccc12.Cl | 8 | 8 | – | > 32 | > 32 | 4 | 32 | – | > 32 | 4 | 13.8 | 32 | > 32 | 4 |
| CC(C)CCOc1ccccc1-c1ccccc1OCc1cn(C[C@@H](CCCNC(=N)N)NC(=O)[C@@H](CCCCN)n2cc(C3CCCCC3)nn2)nn1.Cl.Cl | 8 | 4 | – | 8 | 32 | 4 | 32 | – | 8 | 4 | 15.3 | 32 | 8 | 4 |
| CC(C)CCOc1ccccc1-c1ccccc1OCc1cn(C[C@@H](CCCNC(=N)N)NC(=O)[C@@H](CCCCN)N=[N+]=[N-])nn1.Cl.Cl | 16 | 8 | – | 16 | 32 | 16 | 64 | – | 32 | 16 | > 32 | 32 | 16 | 8 |
